Our source for the IC50, Ratio and Vmax values is ChEMBL document CHEMBL1125864, “Folate analogues. 35. Synthesis and biological evaluation of 1-deaza, 3-deaza, and bridge-elongated analogues of N10-propargyl-5,8-dideazafolic acid” (J Med Chem, 1991).

Some results are limits rather than exact numbers.

One data set relates to Manca. The data set can be described thus: Compound was evaluated for inhibition of tumor cell growth in Manca human lymphoma cell line. It is filed as functional, cell-based. The conditions noted are these: read-out: I50.
The next data set has as its system SW480. In words: Compound was evaluated for inhibition of tumor cell growth in SW/480 cell line. It is filed as functional, cell-based. The conditions noted are these: Homo sapiens, read-out: I50. A digest of the protocol:
(§1)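 Cells were grown in folate-free RPMI 1640 with 10% dialyzed FCS and 20 nM leucovorin, seeding SW480 at 8000 and MCF-7 at 10000 cells/well. After 24 h at 37 °C and 5% CO₂, drug diluted in leucovorin-free medium was added to triplicate wells for 96 h. Growth was read by MTT reduction (1 h), followed by DMSO solubilization and absorbance.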

Data set [1] deals with Thymidylate synthase (Homo sapiens, UniProt P04818). In words: Compound was evaluated for the inhibition of human Thymidylate Synthase. The conditions noted are these: read-out: I50.
Sequence of Thymidylate synthase (Homo sapiens, UniProt P04818) (P04818 whole entry): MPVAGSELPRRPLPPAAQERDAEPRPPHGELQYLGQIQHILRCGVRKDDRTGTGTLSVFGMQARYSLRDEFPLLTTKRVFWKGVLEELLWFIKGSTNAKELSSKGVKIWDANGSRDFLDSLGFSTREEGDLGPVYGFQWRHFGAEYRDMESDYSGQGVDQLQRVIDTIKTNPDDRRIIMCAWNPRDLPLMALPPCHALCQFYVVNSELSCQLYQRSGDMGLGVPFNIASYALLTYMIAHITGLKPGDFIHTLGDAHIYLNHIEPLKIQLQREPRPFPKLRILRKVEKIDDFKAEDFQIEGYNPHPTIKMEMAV
The subject of the next data set is MOLT-4. The data set can be described thus: Compound was evaluated for inhibition of MTX influx into MOLT-4 cells. The conditions noted are these: Homo sapiens, read-out: I50. It is filed as functional, cell-based. A digest of the protocol: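 MOLT-4 cells were grown in folate-free RPMI-1640 with 10% dialyzed FCS and 20 nM leucovorin, then resuspended in pH 7.4 Tris/bicarbonate buffer with 10 mM DTT at 37 °C. Test compound was added with TLC-purified ³H-MTX at t = 0. Timed aliquots were spun through 1-bromododecane, and pellets were NaOH-extracted and scintillation counted. Rates came from 4–5 linear points at ≤10 min.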

Another data set relates to MCF7. In words: Compound was evaluated for inhibition of tumor cell growth in MCF-7 cell line. The conditions noted are these: Homo sapiens, read-out: I50. Type of data set: functional, cell-based. An outline of the steps: as §1
Data set [2] in a line: It is the ratio of relative maximum velocity to that of apparent kinetic constant.
Data set [3] addresses Thymidylate synthase (Escherichia coli, UniProt C3SWJ7). The data set can be described thus: Compound was evaluated for the inhibition of Escherichia coli Thymidylate Synthase. The conditions noted are these: read-out: I50.
Substrate in data set [4]: C#CCN(Cc1ccc(C(=O)NC(CCC(=O)O)C(=O)O)cc1)Cc1ccc2nc(C)nc(O)c2c1
In words: Relative maximum velocity of Folyl-polyglutamate synthase (relative to control of 50 uM aminopterin). The conditions noted are these: Sus scrofa. A digest of the protocol: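 Substrate activity was measured with partially purified hog liver FPGS, following an earlier published method. Vmax is expressed relative to a control of 50 μM aminopterin that was run in every experiment. Where activity was weak, relative velocity was reported at 200 μM substrate.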

Sequence of Thymidylate synthase (Escherichia coli, UniProt C3SWJ7) (C3SWJ7 whole entry): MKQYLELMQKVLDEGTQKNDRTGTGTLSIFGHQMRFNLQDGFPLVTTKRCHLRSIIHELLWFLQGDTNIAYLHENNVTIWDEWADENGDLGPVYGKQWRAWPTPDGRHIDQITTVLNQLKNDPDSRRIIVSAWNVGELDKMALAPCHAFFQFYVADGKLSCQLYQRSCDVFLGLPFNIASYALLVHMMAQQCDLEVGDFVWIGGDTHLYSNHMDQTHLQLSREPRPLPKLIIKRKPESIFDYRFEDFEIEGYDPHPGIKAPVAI

Consider `C#CCN(Cc1ccc(C(=O)NC(CCC(=O)O)C(=O)O)cc1)Cc1ccc2c(c1)C(=O)CC(C)=N2` (stereo unspecified), for which the IC50 with Manca was above 600 µM; in the data set on SW480 it was above 50 µM; on Thymidylate synthase [1], 1.4 µM.

On to `C#CCN(Cc1ccc(C(=O)NC(CCC(=O)O)C(=O)O)cc1)Cc1ccc2ccnc(O)c2c1` (stereo unspecified), for which the IC50 in the data set with Manca was 9 µM; with MOLT-4, 4.5 µM; with MCF7, 22 µM; with SW480, above 100 µM; at Thymidylate synthase [1], 0.74 µM. Moreover, the Ratio in data set [2] was found to be 0.38.

Turning to `C#CCN(Cc1ccc2[nH]c(N)nc(=O)c2c1)c1ccc(C(=O)NC(CCC(=O)O)C(=O)O)cc1` (stereo unspecified), the IC50 is 0.56 µM with Manca, 28 µM in the data set with MOLT-4, 0.8 µM in the data set on MCF7 and 0.8 µM in the data set with SW480.

With `Nc1nc(=O)c2nc(CNc3ccc(C(=O)N[C@@H](CCC(=O)O)C(=O)O)cc3)cnc2[nH]1` [FOLIC ACID], in the data set on MOLT-4, the IC50 is above 100 µM. In addition, the Ratio in data set [2] was 0.77.

As for `C#CCN(Cc1ccc2c(c1)C(=O)N[C@H](C)N2)c1ccc(C(=O)NC(CCC(=O)O)C(=O)O)cc1` (stereo partly specified), the IC50 in the data set with SW480 was 0.6 µM; on Thymidylate synthase [3] it was 1.5 µM; at Thymidylate synthase [1], 0.43 µM.

As for `Nc1nc(O)c2c(n1)NCC(CNc1ccc(C(=O)N[C@@H](CCC(=O)O)C(=O)O)cc1)N2` (stereo partly specified), in data set [2], the Ratio worked out at 32.1.

Consider `Nc1nc(=O)c2c([nH]1)NCC(CNc1ccc(C(=O)N[C@H](CCC(=O)O)C(=O)O)cc1)N2C=O` (stereo partly specified), for which the IC50 in the data set on MOLT-4 is 3.5 µM.

Take `C#CCN(Cc1ccc2nc(C)nc(O)c2c1)c1ccc(C(=O)NC(CCC(=O)O)C(=O)O)cc1` (stereo unspecified): the IC50 was 0.013 µM in the data set with Manca; 1.5 µM with MOLT-4; 0.007 µM in the data set with MCF7; 0.05 µM in the data set with SW480; 0.045 µM at Thymidylate synthase [3]; 0.01 µM on Thymidylate synthase [1]. The Ratio in data set [2] was found to be 1.33.

In the case of `C#CCN(Cc1ccc(C(=O)NC(CCC(=O)O)C(=O)O)cc1)Cc1ccc2nc(C)nc(O)c2c1` (stereo unspecified), the IC50 was 7 µM in the data set on MOLT-4; above 100 µM in the data set on MCF7; above 100 µM in the data set with SW480; 515 µM on Thymidylate synthase [3]; 83 µM at Thymidylate synthase [1]. Further, in data set [2], the Ratio stood at 2.01.

As for `CN(Cc1cnc2nc(N)nc(N)c2n1)c1ccc(C(=O)N[C@@H](CCC(=O)O)C(=O)O)cc1` [METHOTREXATE], the IC50 in the data set on MOLT-4 worked out at 1.4 µM.

For `C#CCN(Cc1ccc2c(c1)C(=O)C[C@H](C)N2)c1ccc(C(=O)NC(CCC(=O)O)C(=O)O)cc1` (stereo partly specified), the IC50 was 4.5 µM in the data set with MOLT-4; above 100 µM in the data set on MCF7; above 100 µM in the data set on SW480; 1.88 µM on Thymidylate synthase [3]; 24 µM at Thymidylate synthase [1].

Consider `C#CCN(Cc1ccc(C(=O)NC(CCC(=O)O)C(=O)O)cc1)Cc1ccc2nc(N)nc(O)c2c1` (stereo unspecified), for which the IC50 in the data set on Manca was above 80 µM; in the data set on MCF7, above 100 µM; in the data set on SW480, above 100 µM; at Thymidylate synthase [3] it was 201 µM; at Thymidylate synthase [1], 31 µM. The Ratio in data set [2] came out at 1.9.

B1: Folylpolyglutamate synthase, mitochondrial (Homo sapiens), Q05932 (protein)
chain: MSRARSHLRAALFLAAASARGITTQVAARRGLSAWPVPQEPSMEYQDAVRMLNTLQTNAGYLEQVKRQRGDPQTQLEAMELYLARSGLQVEDLDRLNIIHVTGTKGKGSTCAFTECILRSYGLKTGFFSSPHLVQVRERIRINGQPISPELFTKYFWRLYHRLEETKDGSCVSMPPYFRFLTLMAFHVFLQEKVDLAVVEVGIGGAYDCTNIIRKPVVCGVSSLGIDHTSLLGDTVEKIAWQKGGIFKQGVPAFTVLQPEGPLAVLRDRAQQISCPLYLCPMLEALEEGGPPLTLGLEGEHQRSNAALALQLAHCWLQRQDRHGAGEPKASRPGLLWQLPLAPVFQPTSHMRLGLRNTEWPGRTQVLRRGPLTWYLDGAHTASSAQACVRWFRQALQGRERPSGGPEVRVLLFNATGDRDPAALLKLLQPCQFDYAVFCPNLTEVSSTGNADQQNFTVTLDQVLLRCLEHQQHWNHLDEEQASPDLWSAPSPEPGGSASLLLAPHPPHTCSASSLVFSCISHALQWISQGRDPIFQPPSPPKGLLTHPVAHSGASILREAAAIHVLVTGSLHLVGGVLKLLEPALSQ
As to B1, the Vmax in data set [4] worked out at 138%.
